Experiments:
[1] = Cytotoxicity, CellTiter 96 assay in CEM cells; assay type: cell-based, human; conditions: human, T lymphoblast (CEM) cells
Outline: (§1)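 Colorimetric non-radioactive cell proliferation read-out (CellTiter 96). CC50 is the test compound concentration that inhibited cell growth by 50%.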

[2] = system: HBV DNA replication in HepAD38 cells; experiment: Anti-HBV activity, 7-day assay in HepAD38 cells; assay type: cell-based, hepatitis B virus; conditions: for EC50 / EC90: Hepatitis B virus, HePAD38, 168 h; for EC50: read-out: Anti-HBV activity EC50; for EC90: read-out: Anti-HBV activity EC90; for fold increase of anti-HBV potency compared to GLP-26: HepAD38 EC50 relative to reference GLP-26
[3] = Cytotoxicity, CellTiter 96 assay in PBM cells; assay type: cell-based, human; conditions: human, peripheral blood mononuclear (PBM) cells
Outline: as §1

[4] = Cytotoxicity, CellTiter 96 assay in HepG2 cells; assay type: cell-based, human; conditions: human, hepatocellular carcinoma (HepG2) cells
Outline: as §1

[5] = Cytotoxicity, CellTiter 96 assay in Vero cells; assay type: cell-based, African green monkey; conditions: African green monkey, kidney (Vero) cells
Outline: as §1

| Structure (SMILES) | CC50 [1] [µM] | EC50 [2] [µM] | EC90 [2] [µM] | CC50 [3] [µM] | CC50 [4] [µM] | CC50 [5] [µM] | fold increase of anti-HBV potency compared to GLP-26 [2] |
| --- | --- | --- | --- | --- | --- | --- | --- |
| C#CCNC(=O)C(=O)c1c(C)c(C(=O)Nc2ccc(F)c(F)c2)n(CC)c1C [Compound 5a, N-(3,4-Difluorophenyl)-1-ethyl-3,5-dimethyl-4-(2-oxo-2-(prop-2-yn-1-ylamino)acetyl)-1H-pyrrole-2-carboxamide] | > 100 | 0.0071 ± 0.0062 | 0.0494 ± 0.0129 | > 100 | > 100 | > 100 | – |
| C#CCNC(=O)C(=O)c1c(C)c(C(=O)Nc2ccc(F)c(F)c2)n(CCC)c1C [Compound 5b, N-(3,4-Difluorophenyl)-3,5-dimethyl-4-(2-oxo-2-(prop-2-yn-1-ylamino)acetyl)-1-propyl-1H-pyrrole-2-carboxamide] | > 100 | 0.0091 ± 0.0037 | 0.044 ± 0.021 | > 100 | > 100 | > 100 | – |
| C#CCNC(=O)C(=O)c1c(C)c(C(=O)Nc2ccc(F)c(F)c2)n(CCCC)c1C [Compound 5c, 1-Butyl-N-(3,4-difluorophenyl)-3,5-dimethyl-4-(2-oxo-2-(prop-2-yn-1-ylamino)acetyl)-1H-pyrrole-2-carboxamide] | > 100 | 0.0874 ± 0.0037 | 0.556 ± 0.147 | > 100 | > 100 | > 100 | – |
| C#CCNC(=O)C(=O)c1c(C)c(C(=O)Nc2ccc(F)c(F)c2)n(CC=C)c1C [Compound 5d, 1-Allyl-N-(3,4-difluorophenyl)-3,5-dimethyl-4-(2-oxo-2-(prop-2-yn-1-ylamino)acetyl)-1H-pyrrole-2-carboxamide] | > 100 | 0.003 ± 0.0014 | 0.128 ± 0.15 | > 100 | > 100 | > 100 | – |
| C#CCNC(=O)C(=O)c1c(C)c(C(=O)Nc2ccc(F)c(F)c2)n(C2CC2)c1C [Compound 5e, 1-Cyclopropyl-N-(3,4-difluorophenyl)-3,5-dimethyl-4-(2-oxo-2-(prop-2-yn-1-ylamino)acetyl)-1H-pyrrole-2-carboxamide] | > 100 | 0.0075 ± 0.0078 | 0.0415 ± 0.012 | > 100 | > 100 | > 100 | – |
| C#CCNC(=O)C(=O)c1c(C)c(C(=O)Nc2ccc(F)c(F)c2)n(CC2CC2)c1C [Compound 5f, 1-(Cyclopropylmethyl)-N-(3,4-difluorophenyl)-3,5-dimethyl-4-(2-oxo-2-(prop-2-yn-1-ylamino)acetyl)-1H-pyrrole-2-carboxamide] | > 100 | 0.0522 ± 0.0271 | 0.0522 ± 0.0271 | > 100 | > 100 | > 100 | – |
| C#CCNC(=O)C(=O)c1c(C)c(C(=O)Nc2ccc(F)c(F)c2)n(CC#C)c1C [Compound 5g, N-(3,4-Difluorophenyl)-3,5-dimethyl-4-(2-oxo-2-(prop-2-yn-1-ylamino)acetyl)-1-(prop-2-yn-1-yl)-1H-pyrrole-2-carboxamide] | > 100 | 0.00088 ± 0.00043 | 0.0103 ± 0.006 | > 100 | > 100 | > 100 | > 5 fold |
| C#CCNC(=O)C(=O)c1c(C)c(C(=O)Nc2ccc(F)c(F)c2)n(CC#CC)c1C [Compound 5h, 1-(But-2-yn-1-yl)-N-(3,4-difluorophenyl)-3,5-dimethyl-4-(2-oxo-2-(prop-2-yn-1-ylamino)acetyl)-1H-pyrrole-2-carboxamide] | > 100 | 0.0452 ± 0.0201 | 0.395 ± 0.327 | > 100 | > 100 | > 100 | – |
| C#CCNC(=O)C(=O)c1c(C)c(C(=O)Nc2ccc(F)c(F)c2)n(CC#CCC)c1C [Compound 5i, N-(3,4-Difluorophenyl)-3,5-dimethyl-4-(2-oxo-2-(prop-2-yn-1-ylamino)acetyl)-1-(pent-2-yn-1-yl)-1H-pyrrole-2-carboxamide] | > 100 | 0.826 ± 0.172 | 3.69 | > 100 | > 100 | > 100 | – |
| C#CCNC(=O)C(=O)c1c(C)c(C(=O)Nc2ccc(F)c(F)c2)n(Cc2ccccc2)c1C [Compound 5j, 1-Benzyl-N-(3,4-difluorophenyl)-3,5-dimethyl-4-(2-oxo-2-(prop-2-yn-1-ylamino)acetyl)-1H-pyrrole-2-carboxamide] | > 100 | 2.52 | > 10 | > 100 | > 100 | > 100 | – |
| C#CC(C)(C)NC(=O)C(=O)c1c(C)c(C(=O)Nc2ccc(F)c(F)c2)n(C)c1C [Compound 9a, N-(3,4-Difluorophenyl)-1,3,5-trimethyl-4-(2-((2-methylbut-3-yn-2-yl)amino)-2-oxoacetyl)-1H-pyrrole-2-carboxamide] | 25 ± 2 | 0.00071 ± 0.00022 | 0.0082 ± 0.0006 | 64 ± 26 | 91 ± 12 | > 100 | 5–30 fold |
| C#CC(C)(CC)NC(=O)C(=O)c1c(C)c(C(=O)Nc2ccc(F)c(F)c2)n(C)c1C (stereo not shown) [Compound 9b, N-(3,4-Difluorophenyl)-1,3,5-trimethyl-4-(2-(3-methylpent-1-yn-3-ylamino)-2-oxoacetyl)-1H-pyrrole-2-carboxamide] | 10 ± 3 | 0.00015 ± 7e-05 | 0.0068 ± 0.0034 | 61 ± 43 | 84 ± 11 | 64 ± 16 | 5–30 fold |
| C#CC(CC)(CC)NC(=O)C(=O)c1c(C)c(C(=O)Nc2ccc(F)c(F)c2)n(C)c1C [Compound 9c, N-(3,4-Difluorophenyl)-4-(2-(3-ethylpent-1-yn-3-ylamino)-2-oxoacetyl)-1,3,5-trimethyl-1H-pyrrole-2-carboxamide] | 16 | 0.0005 ± 0.0003 | 0.0046 ± 0.0023 | 26 ± 14 | 44 ± 35 | 42 | 5–30 fold |
| C#CC1(NC(=O)C(=O)c2c(C)c(C(=O)Nc3ccc(F)c(F)c3)n(C)c2C)CC1 [Compound 9d, N-(3,4-Difluorophenyl)-4-(2-(1-ethynylcyclopropylamino)-2-oxoacetyl)-1,3,5-trimethyl-1H-pyrrole-2-carboxamide] | > 100 | 0.0008 ± 0.0007 | 0.0061 ± 0.0022 | > 100 | > 100 | > 100 | 5–30 fold |
| C#CC1(NC(=O)C(=O)c2c(C)c(C(=O)Nc3ccc(F)c(F)c3)n(C)c2C)CCC1 [Compound 9e, N-(3,4-Difluorophenyl)-4-(2-(1-ethynylcyclobutylamino)-2-oxoacetyl)-1,3,5-trimethyl-1H-pyrrole-2-carboxamide] | > 100 | 0.0003 ± 0.0004 | 0.0019 ± 0.0015 | > 100 | 98 | > 100 | 5–30 fold |
| C#CC1(NC(=O)C(=O)c2c(C)c(C(=O)Nc3ccc(F)c(F)c3)n(C)c2C)CCCCC1 [Compound 9f, N-(3,4-Difluorophenyl)-4-(2-(1-ethynylcyclohexylamino)-2-oxoacetyl)-1,3,5-trimethyl-1H-pyrrole-2-carboxamide] | 15 | 0.0035 ± 0.0048 | 0.0074 ± 0.0093 | 23 ± 13 | 42 ± 23 | 43 | only a moderate improvement |
| C#CCn1c(C)c(C(=O)C(=O)NC(C#C)(CC)CC)c(C)c1C(=O)Nc1ccc(F)c(F)c1 [Compound 10b, N-(3,4-difluorophenyl)-4-(2-((3-ethylpent-1-yn-3-yl)amino)-2-oxoacetyl)-3,5-dimethyl-1-(prop-2-yn-1-yl)-1H-pyrrole-2-carboxamide] | 76 ± 17 | 0.0079 ± 0.0016 | 0.06 ± 0.041 | 53 ± 41 | 72 ± 39 | > 100 | – |

Reference: PMC10765384 (Bioorganic chemistry, 2023)
